Drawing on ChEMBL document CHEMBL1154181 (J Med Chem, 2009), this text covers ED50 for 19 compounds.

What all share (format): functional
The subject of assay [1] is Mus musculus. The assay can be described thus: Antinociceptive activity against radiant heat-induced nociception in icv dosed CD1 mouse assessed as increase in tail withdrawal latency measured after 15 to 120 mins postdose by tail flick test. In outline:
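Male CD-1 mice anesthetized with ketamine-xylazine (80 + 10 mg/kg ip). Dosed into the right lateral ventricle (+2 mm ML, −0.3 mm AP to bregma, 2 mm depth). Tail flick with radiant heat, cut-off 15 s. Latency read at 15–120 min as %MPE.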

Assay [2] concerns Mus musculus. The assay can be described thus: Antinociceptive activity against thermal nociception in po dosed CD1 mouse assessed as increase in latency period to elicit jumping or hind paw licking measured after 15 to 90 mins postdose by hot plate method. A general note: In hot-plate and tail-flick tests a longer latency is read as antinociception.
Assay [3] concerns Mus musculus. The assay can be described thus: Antinociceptive activity against radiant heat-induced nociception in po dosed CD1 mouse assessed as increase in tail withdrawal latency measured after 15 to 120 mins postdose by tail flick test. The method in brief: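 Male CD-1 mice, 25–30 g; oral dosing. Radiant heat focused 3–4 cm from tail tip of hand-restrained mice; tail withdrawal latency recorded, cutoff 15 s at 15 V. Baseline = mean of three readings 15 min apart; latency at 15–120 min.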

Consider `C=Cc1c(C)nn(CCCN2CCN(C)CC2)c(=O)c1N`, for which, in the assay on Mus musculus [1], the ED50 was found to be 8.7 µg.
Same read-out and setting: to `C=Cc1c(C)nn(CCCN2CCN(c3cccc(Cl)c3)CC2)c(=O)c1N` belongs 23.7 µg; to `C=Cc1c(C)nn(CCCN2CCN(c3cccc(C)c3)CC2)c(=O)c1N`, 51.55 µg; to `C=Cc1c(C)nn(CCN2CCN(c3ccc(OC)cc3)CC2)c(=O)c1N`, 11.9 µg.
As to `Cc1ccc(N2CCN(CCn3nc(-c4ccccc4)c(-c4csc(C)n4)c(N)c3=O)CC2)cc1`, the ED50 in the assay on Mus musculus [1] was 25.1 µg.
Still for that read-out and setting: to `C=Cc1cnn(CCCN2CCN(c3ccc(C)cc3)CC2)c(=O)c1N` belongs 25.1 µg.
Turning to `CN1CC[C@]23c4c5ccc(O)c4O[C@H]2[C@@H](O)C=C[C@H]3[C@H]1C5` [MORPHINE], the ED50 in the assay with Mus musculus [2] is 6.9 mg/kg; in the assay on Mus musculus [3], 3.5 mg/kg; in the assay on Mus musculus [1], 1.1 µg.
On to `C=Cc1c(C)nn(CCN2CCN(c3ccc(C)cc3)CC2)c(=O)c1N`, for which, in the assay with Mus musculus [1], the ED50 worked out at 26.1 µg.
Same read-out and setting: to `C=Cc1c(C)nn(CCCN2CCN(c3ccc(OC)cc3)CC2)c(=O)c1N` belongs 12.6 µg.
In the case of `Cc1ccc(N2CCN(CCn3nc(C)c(-c4ccn[nH]4)c(N)c3=O)CC2)cc1`, the ED50 in the assay on Mus musculus [1] was 16.9 µg.
As to `Cc1ccc(N2CCN(CCCn3cc(-c4ccncc4)cc(N)c3=O)CC2)cc1`, in the assay with Mus musculus [1], the ED50 worked out at 7.6 µg.
For the compound `Cc1ccc(N2CCN(CCCn3nc(C)cc(N)c3=O)CC2)cc1`, in the assay with Mus musculus [1], the ED50 came out at 4.9 µg.
On to `C=Cc1c(C)nn(CCCN2CCN(c3ccc(Cl)cc3)CC2)c(=O)c1N`, for which the ED50 in the assay with Mus musculus [1] turned out to be 15.4 µg.
Regarding `C=Cc1sc(=O)n(CCCN2CCN(c3ccc(C)cc3)CC2)c1C`, the ED50 in the assay with Mus musculus [1] was 5.1 µg.
Take `Cc1ccc(N2CCN(CCCn3nc(C)ccc3=O)CC2)cc1`: in the assay with Mus musculus [1], the ED50 amounted to 13.8 µg.
For `C=Cc1c(C)nn(C)c(=O)c1NCCN1CCN(c2ccc(C)cc2)CC1`, the ED50 in the assay with Mus musculus [1] amounted to 24.1 µg.
With `C=Cc1c(C)nn(CCCN2CCC(C)CC2)c(=O)c1N`, the ED50 in the assay on Mus musculus [1] is 26.4 µg.
With `C=Cc1c(C)nn(CCCN2CCN(c3cccc(OC)c3)CC2)c(=O)c1N`, the ED50 in the assay on Mus musculus [1] was determined as 72.6 µg.
Same read-out and setting: the figure for `Cc1ccc(N2CCN(CCCn3nc(-c4ccccc4)c(-c4csc(C)n4)c(N)c3=O)CC2)cc1` is 48.3 µg.
